Experimental data: ChEMBL document CHEMBL1126854, “A series of penicillin derived C2-symmetric inhibitors of HIV-1 proteinase: synthesis, mode of interaction, and structure-activity relationships” (J Med Chem, 1993)
pEC50, pIC50: −log10 of the molar value.

What was measured:
[1] = system: MT4; assay: Inhibition of cytopathic effect of HIV-1 strain RF in MT-4 cell culture; assay type: functional, cell-based; conditions: Homo sapiens
Outline: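 MT-4 cells at 10^6 cells/mL in RPMI 1640 were infected with HIV-1 RF at moi 2×10^-3 (5×10^4 cells/well). Compound in Me2SO was diluted in 10-fold steps from 100 to 0.01 μg/mL. Cells were kept 7 days at 37 °C, 5% CO2, then given MTT for 60 min. Acidified 2-propanol was added and A540 read. EC50 for 50% inhibition of formazan conversion is the mean of duplicates; toxicity was assayed at the same concentrations.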

[2] = molecular target: Human immunodeficiency virus type 1 protease (Human immunodeficiency virus 1, UniProt Q72874); assay: Inhibitory activity against HIV-1 Protease
Outline: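 Buffer: 20 mM MES pH 6.0, 2 M NaCl, 5 mM DTT, 2 mM EDTA. Compounds in 25% Me2SO over a concentration range. Incubated 60 min at 37 °C with shaking, then filtered; released radioactivity counted by scintillation. IC50 from duplicate means, standardized to a reference-compound control.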

Row | SMILES | pEC50 [1] | pIC50 [2]
1 | COC(=O)[C@@H](NC(=O)Cc1ccccc1)[C@@H]1N[C@@H](C(=O)NCCNC(=O)[C@@H]2N[C@@H]([C@H](NC(=O)Cc3ccccc3)C(=O)OC)SC2(C)C)C(C)(C)S1 | < 4.00 | –
2 | CCNC(=O)[C@@H](NC(=O)CC(C)C)[C@@H]1N[C@@H](C(=O)NCCNC(=O)[C@@H]2N[C@@H]([C@H](NC(=O)CC(C)C)C(=O)NCC)SC2(C)C)C(C)(C)S1 | < 4.00 | 8.06
3 | CC1(C)S[C@H]([C@H](NC(=O)Cc2ccccc2)C(N)=O)N[C@H]1C(=O)NCCNC(=O)[C@@H]1N[C@@H]([C@H](NC(=O)Cc2ccccc2)C(N)=O)SC1(C)C | < 4.00 | –
4 | CC1(C)S[C@H]([C@H](NC(=O)Cc2ccccc2)C(=O)NCc2ccccn2)N[C@H]1C(=O)NCCNC(=O)[C@@H]1N[C@@H]([C@H](NC(=O)Cc2ccccc2)C(=O)NCc2ccccn2)SC1(C)C | 4.10 | 7.96
5 | CC1(C)S[C@H]([C@H](NC(=O)Cc2ccccn2)C(=O)NCc2ccc(Cl)cc2)N[C@H]1C(=O)NCCNC(=O)[C@@H]1N[C@@H]([C@H](NC(=O)Cc2ccccn2)C(=O)NCc2ccc(Cl)cc2)SC1(C)C | 5.72 | 8.12
6 | CCNC(=O)[C@@H](NC(=O)c1ccccc1Cc1ccccc1)[C@@H]1N[C@@H](C(=O)NCCNC(=O)[C@@H]2N[C@@H]([C@H](NC(=O)c3ccccc3Cc3ccccc3)C(=O)NCC)SC2(C)C)C(C)(C)S1 | < 4.00 | 7.14
7 | CC1(C)S[C@H]([C@H](NC(=O)Cc2ccccc2)C(=O)OCc2ccccc2)N[C@H]1C(=O)NCCNC(=O)[C@@H]1N[C@@H]([C@H](NC(=O)Cc2ccccc2)C(=O)OCc2ccccc2)SC1(C)C | < 4.00 | 7.12
8 | CCNC(=O)[C@@H](NC(=O)/C=C\c1ccccc1)[C@@H]1N[C@@H](C(=O)NCCNC(=O)[C@@H]2N[C@@H]([C@H](NC(=O)/C=C\c3ccccc3)C(=O)NCC)SC2(C)C)C(C)(C)S1 | 5.49 | 8.54
9 | CCNC(=O)[C@@H](NC(=O)c1ccccc1Oc1ccccc1)[C@@H]1N[C@@H](C(=O)NCCNC(=O)[C@@H]2N[C@@H]([C@H](NC(=O)c3ccccc3Oc3ccccc3)C(=O)NCC)SC2(C)C)C(C)(C)S1 | < 4.00 | 6.80
10 | CC(C)(C)OC(=O)CNC(=O)[C@@H](NC(=O)Cc1ccccc1)[C@@H]1N[C@@H](C(=O)NCCNC(=O)[C@@H]2N[C@@H]([C@H](NC(=O)Cc3ccccc3)C(=O)NCC(=O)OC(C)(C)C)SC2(C)C)C(C)(C)S1 | 5.57 | 7.68
11 | CC1(C)S[C@H](CNC(=O)Cc2ccccc2)N[C@H]1C(=O)NCCNC(=O)[C@@H]1N[C@@H](CNC(=O)Cc2ccccc2)SC1(C)C | – | 5.11
12 | CCNC(=O)[C@@H](NC(=O)Cc1ccc(O)cc1)[C@@H]1N[C@@H](C(=O)NCCNC(=O)[C@@H]2N[C@@H]([C@H](NC(=O)Cc3ccc(O)cc3)C(=O)NCC)SC2(C)C)C(C)(C)S1 | – | < 4.92
13 | CC1(C)S[C@H]([C@@H](CO)NC(=O)Cc2ccccc2)N[C@H]1C(=O)NCCNC(=O)[C@@H]1N[C@@H]([C@@H](CO)NC(=O)Cc2ccccc2)SC1(C)C | < 4.00 | 6.85
14 | CC1(C)S[C@H]([C@H](NC(=O)Cc2ccccc2)C(=O)NCC(=O)O)N[C@H]1C(=O)NCCNC(=O)[C@@H]1N[C@@H]([C@H](NC(=O)Cc2ccccc2)C(=O)NCC(=O)O)SC1(C)C | < 4.00 | 7.41
15 | CCNC(=O)[C@@H](NC(=O)Cc1ccccc1)[C@@H]1N[C@@H](C(=O)NCCNC(=O)[C@@H]2N[C@@H]([C@H](NC(=O)Cc3ccccc3)C(=O)NCC)SC2(C)C)C(C)(C)S1 | – | 5.89
16 | CC(C)(C)OC(=O)CNC(=O)[C@@H](NC(=O)c1ccccc1-c1ccccc1)[C@@H]1N[C@@H](C(=O)NCCNC(=O)[C@@H]2N[C@@H]([C@H](NC(=O)c3ccccc3-c3ccccc3)C(=O)NCC(=O)OC(C)(C)C)SC2(C)C)C(C)(C)S1 | 5.80 | 8.39
17 | CN(Cc1ccccc1)C(=O)[C@@H](NC(=O)Cc1ccccc1)[C@@H]1N[C@@H](C(=O)NCCNC(=O)[C@@H]2N[C@@H]([C@H](NC(=O)Cc3ccccc3)C(=O)N(C)Cc3ccccc3)SC2(C)C)C(C)(C)S1 | – | 6.09
18 | CCNC(=O)[C@@H](N)[C@@H]1N[C@@H](C(=O)NCCNC(=O)[C@@H]2N[C@@H]([C@H](N)C(=O)NCC)SC2(C)C)C(C)(C)S1 | – | 3.92
19 | CCNC(=O)[C@@H](NC(=O)c1ccccc1)[C@@H]1N[C@@H](C(=O)NCCNC(=O)[C@@H]2N[C@@H]([C@H](NC(=O)c3ccccc3)C(=O)NCC)SC2(C)C)C(C)(C)S1 | – | 6.41
20 | CC1(C)S[C@H]([C@@H](COC(=O)c2ccccc2)NC(=O)Cc2ccccc2)N[C@H]1C(=O)NCCNC(=O)[C@@H]1N[C@@H]([C@@H](COC(=O)c2ccccc2)NC(=O)Cc2ccccc2)SC1(C)C | – | 7.15
21 | CC1(C)S[C@H]([C@H](NC(=O)Cc2ccccn2)C(=O)NCc2ccccc2)N[C@H]1C(=O)NCCNC(=O)[C@@H]1N[C@@H]([C@H](NC(=O)Cc2ccccn2)C(=O)NCc2ccccc2)SC1(C)C | < 5.00 | 9.26
22 | CCNC(=O)[C@@H](NC(=O)c1c(-c2ccccc2)noc1C)[C@@H]1N[C@@H](C(=O)NCCNC(=O)[C@@H]2N[C@@H]([C@H](NC(=O)c3c(-c4ccccc4)noc3C)C(=O)NCC)SC2(C)C)C(C)(C)S1 | 5.60 | 8.27
23 | CC1(C)S[C@H]([C@H](NC(=O)Cc2ccccc2)C(=O)N(CCO)CCO)N[C@H]1C(=O)NCCNC(=O)[C@@H]1N[C@@H]([C@H](NC(=O)Cc2ccccc2)C(=O)N(CCO)CCO)SC1(C)C | – | 6.08
24 | CCNC(=O)[C@@H](NC(=O)Cc1ccccc1)[C@@H]1N[C@@H](C(=O)NCCNC(=O)[C@@H]2N[C@@H](CNC(=O)Cc3ccccc3)SC2(C)C)C(C)(C)S1 | < 4.00 | 7.46
25 | CCNC(=O)[C@@H](NC(=O)Cc1ccccc1)[C@@H]1N[C@@H](C(=O)NCCNC(=O)[C@@H]2NCSC2(C)C)C(C)(C)S1 | – | 5.06
26 | CC1(C)S[C@H]([C@H](NC(=O)Cc2ccccc2)C(=O)NCCO)N[C@H]1C(=O)NCCNC(=O)[C@@H]1N[C@@H]([C@H](NC(=O)Cc2ccccc2)C(=O)NCCO)SC1(C)C | < 4.00 | 7.40
27 | CC1(C)S[C@H]([C@H](NC(=O)c2ccccc2-c2ccccc2)C(=O)NCC(=O)O)N[C@H]1C(=O)NCCNC(=O)[C@@H]1N[C@@H]([C@H](NC(=O)c2ccccc2-c2ccccc2)C(=O)NCC(=O)O)SC1(C)C | < 4.00 | 7.41
28 | CCNC(=O)[C@@H](NC(=O)c1ccccc1Nc1ccccc1)[C@@H]1N[C@@H](C(=O)NCCNC(=O)[C@@H]2N[C@@H]([C@H](NC(=O)c3ccccc3Nc3ccccc3)C(=O)NCC)SC2(C)C)C(C)(C)S1 | – | 5.32
29 | CCNC(=O)[C@@H](NC(=O)Cc1ccccn1)[C@@H]1N[C@@H](C(=O)NCCNC(=O)[C@@H]2N[C@@H]([C@H](NC(=O)Cc3ccccn3)C(=O)NCC)SC2(C)C)C(C)(C)S1 | < 4.00 | 7.72
30 | CCNC(=O)[C@@H](NC(=O)Cc1ccc2ccccc2c1)[C@@H]1N[C@@H](C(=O)NCCNC(=O)[C@@H]2N[C@@H]([C@H](NC(=O)Cc3ccc4ccccc4c3)C(=O)NCC)SC2(C)C)C(C)(C)S1 | – | 6.09
